Values after ≈ are worked out from the molar mass of the structure shown.
What was measured:
Microsporum = assay: Antifungal activity against Microsporum gypseum PTCC 5070 after 168 hrs by agar dilution method; assay type: functional
Outline: (§1)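 Agar dilution on Sabouraud Dextrose Agar. Plates prepared in triplicate and incubated at 30 °C: yeasts about 24–48 h, moulds about 72 h, dermatophytes about 168 h. MIC taken as the lowest concentration with no growth, in µg/mL. Footnote states duplicate determinations.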

Candida albicans = assay: Antifungal activity against Candida albicans PTCC 5027 after 24 to 48 hrs by agar dilution method; assay type: functional; outline: as §1
Saccharomyces cerevisiae = assay: Antifungal activity against Saccharomyces cerevisiae PTCC 5177 after 24 to 48 hrs by agar dilution method; assay type: functional; outline: as §1
Aspergillus niger = assay: Antifungal activity against Aspergillus niger PTCC 5012 after 72 hrs by agar dilution method; assay type: functional; outline: as §1
[1] = Cytotoxicity against mouse NIH/3T3 cells after 72 hrs by MTT colorimetric assay; assay type: cell-based; settings: NIH3T3, 72 h
Outline: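 NIH/3T3 cells in exponential growth were trypsinized and seeded at 5 × 10^4 cells/mL in complete medium. Serial dilutions were added, each in triplicate, with untreated cells as the viability control. After 72 h incubation, MTT (5 mg/mL solution) was added for 1 h. Medium was replaced with DMSO and absorbance read at 492 nm. IC50 was taken from dose-response curves against control; mean ± SD of triplicates.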

Compound	MIC (Microsporum) [µg/mL]	MIC (Candida albicans) [µg/mL]	MIC (Saccharomyces cerevisiae) [µg/mL]	MIC (Aspergillus niger) [µg/mL]	IC50 [1] [µg/mL]
O=C(Cn1ccnc1)c1ccc(Cl)cc1O	32 (≈ 135 µM)	64 (≈ 270 µM)	0.25 (≈ 1.06 µM)	64 (≈ 270 µM)	
COc1ccc(C(=O)Cn2ccnc2)c(O)c1	8 (≈ 34.4 µM)	8 (≈ 34.4 µM)	0.25 (≈ 1.08 µM)	16 (≈ 68.9 µM)	221 (≈ 952 µM)
O=C(Cn1cncn1)c1ccccc1O	64 (≈ 315 µM)	64 (≈ 315 µM)	64 (≈ 315 µM)	32 (≈ 157 µM)	
O=C(Cn1cncn1)c1ccc(Cl)cc1O	16 (≈ 67.3 µM)	32 (≈ 135 µM)	64 (≈ 269 µM)	16 (≈ 67.3 µM)	
COc1ccc(C(=O)Cn2cncn2)c(O)c1	16 (≈ 68.6 µM)	8 (≈ 34.3 µM)	8 (≈ 34.3 µM)	32 (≈ 137 µM)	222 (≈ 952 µM)
COc1ccc(C(=O)Cn2c[n+](N)cn2)c(O)c1.[Br-]	8	2	4	16	254
O=C(Cn1c[n+](CC(=O)c2ccc(Cl)cc2O)cn1)c1ccc(Cl)cc1O.[Br-]	32	32	8	64	
O=C(Cn1cnnc1)c1ccc(Cl)cc1O	64 (≈ 269 µM)	16 (≈ 67.3 µM)	16 (≈ 67.3 µM)	32 (≈ 135 µM)	
N[n+]1cnn(CC(=O)c2ccccc2O)c1.[Br-]	32	64	32	32	
O/N=C(\Cn1ccnc1)c1ccccc1O	64 (≈ 295 µM)	32 (≈ 147 µM)	32 (≈ 147 µM)	64 (≈ 295 µM)	
O=C(Cn1ccnc1)c1ccccc1O	64 (≈ 316 µM)	64 (≈ 316 µM)	64 (≈ 316 µM)	64 (≈ 316 µM)	
O=C(Cn1c[n+](CC(=O)c2ccccc2O)cn1)c1ccccc1O.[Br-]	16	16	1	32	47
N[n+]1cnn(CC(=O)c2ccc(Cl)cc2O)c1.[Br-]	16	4	0.25	32	370
O=C(Cn1cnnc1)c1ccccc1O	16 (≈ 78.7 µM)	32 (≈ 157 µM)	16 (≈ 78.7 µM)	16 (≈ 78.7 µM)	
COc1ccc(C(=O)Cn2c[n+](CC(=O)c3ccc(OC)cc3O)cn2)c(O)c1.[Br-]	16	8	4	16	98
OC(Cn1cncn1)(Cn1cncn1)c1ccc(F)cc1F [FLUCONAZOLE]	32 (≈ 104 µM)	8 (≈ 26.1 µM)	32 (≈ 104 µM)	32 (≈ 104 µM)	387 (≈ 1260 µM)
Clc1ccc(COC(Cn2ccnc2)c2ccc(Cl)cc2Cl)c(Cl)c1 (stereo not given) [MICONAZOLE]	8 (≈ 19.2 µM)	1 (≈ 2.4 µM)	1 (≈ 2.4 µM)	2 (≈ 4.81 µM)	
